ChEMBL document CHEMBL5236607, “Membrane-Active Cyclic Amphiphilic Peptides: Broad-Spectrum Antibacterial Activity Alone and in Combination with Antibiotics” (J Med Chem, 2022)
Peptide text beside a SMILES is read from it.

Key:
[1] = Therapeutic index, ratio of HC50 for human RBC to MIC for methicillin resistant Staphylococcus aureus ATCC BAA-1556
In short: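 Human RBCs washed in PBS pH 7.4 and mixed 1:1 with two-fold peptide dilutions (4% v/v suspension), 2 h at 37 °C. Hemoglobin in supernatant read at 567 nm against PBS (0%) and 1% Triton X-100 (100%). HC50 is the concentration giving 50% hemolysis. Index is HC50 divided by MIC against MRSA.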

[2] = tested on: Staphylococcus aureus; assay: Synergistic antibacterial activity against methicillin resistant Staphylococcus aureus ATCC BAA-1556 incubated for 24 hrs in presence of tobramycin by checkerboard assay; assay type: functional
In short: (§1)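 Checkerboard assay. Inoculum from an LB overnight culture at 0.5 McFarland, diluted 1/150 in MH media. […] Incubated 37 °C for 24 h. FICI = MIC combination/MIC alone summed over both agents. Triplicate.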

[3] = tested on: Staphylococcus aureus; assay: Synergistic antibacterial activity against methicillin resistant Staphylococcus aureus ATCC BAA-1556 incubated for 24 hrs in presence of clindamycin by checkerboard assay; assay type: functional; in short: as §1
[4] = tested on: Pseudomonas aeruginosa; assay: Synergistic antibacterial activity against Pseudomonas aeruginosa ATCC […] incubated for 24 hrs in presence of levofloxacin by checkerboard assay; assay type: functional
[5] = tested on: Escherichia coli; assay: Synergistic antibacterial activity against Escherichia coli ATCC 25922 incubated for 24 hrs in presence of polymyxin B by checkerboard assay; assay type: functional
In short: (§2)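 Checkerboard assay in MH broth. Inoculum from an LB overnight culture set to 0.5 McFarland and diluted 1/150. […] Each agent was also titrated alone. Incubation 24 h at 37 °C. FIC = combination MIC/individual MIC; FICI = sum of the FICs. Triplicate.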

[6] = tested on: Staphylococcus aureus; assay: Synergistic antibacterial activity against methicillin resistant Staphylococcus aureus ATCC BAA-1556 incubated for 24 hrs in presence of vancomycin by checkerboard assay; assay type: functional; in short: as §1
[7] = tested on: Pseudomonas aeruginosa; assay: Synergistic antibacterial activity against Pseudomonas aeruginosa ATCC […] assessed as fractional inhibitory concentration index incubated for 24 hrs in presence of tetracycline by checkerboard assay; assay type: functional
[8] = tested on: Staphylococcus aureus; assay: Synergistic antibacterial activity against methicillin resistant Staphylococcus aureus ATCC BAA-1556 assessed as fractional inhibitory concentration index incubated for 24 hrs in presence of clindamycin by checkerboard assay; assay type: functional; in short: as §1
[9] = tested on: Escherichia coli; assay: Synergistic antibacterial activity against Escherichia coli ATCC 25922 assessed as fractional inhibitory concentration index incubated for 24 hrs in presence of clindamycin by checkerboard assay; assay type: functional; in short: as §2
[10] = tested on: Pseudomonas aeruginosa; assay: Synergistic antibacterial activity against Pseudomonas aeruginosa ATCC […] fractional inhibitory concentration index incubated for 24 hrs in presence of kanamycin by checkerboard assay; assay type: functional
[11] = tested on: Escherichia coli; assay: Synergistic antibacterial activity against Escherichia coli ATCC 25922 fractional inhibitory concentration index incubated for 24 hrs in presence of kanamycin by checkerboard assay; assay type: functional; in short: as §2
[12] = tested on: Escherichia coli; assay: Synergistic antibacterial activity against Escherichia coli ATCC 25922 fractional inhibitory concentration index incubated for 24 hrs in presence of levofloxacin by checkerboard assay; assay type: functional; in short: as §2
[13] = tested on: Klebsiella pneumoniae; assay: Synergistic antibacterial activity against Klebsiella pneumoniae ATCC BAA-1705 fractional inhibitory concentration index incubated for 24 hrs in presence of Ciprofloxacin by checkerboard assay; assay type: functional; in short: as §2
[14] = tested on: Pseudomonas aeruginosa; assay: Synergistic antibacterial activity against Pseudomonas aeruginosa ATCC […] fractional inhibitory concentration index incubated for 24 hrs in presence of metronidazole by checkerboard assay; assay type: functional
[15] = tested on: Klebsiella pneumoniae; assay: Synergistic antibacterial activity against Klebsiella pneumoniae ATCC BAA-1705 fractional inhibitory concentration index incubated for 24 hrs in presence of metronidazole by checkerboard assay; assay type: functional
[16] = tested on: Pseudomonas aeruginosa; assay: Synergistic antibacterial activity against Pseudomonas aeruginosa ATCC […] fractional inhibitory concentration index incubated for 24 hrs in presence of vancomycin by checkerboard assay; assay type: functional
[17] = tested on: Escherichia coli; assay: Synergistic antibacterial activity against Escherichia coli ATCC 25922 fractional inhibitory concentration index incubated for 24 hrs in presence of vancomycin by checkerboard assay; assay type: functional; in short: as §1
[18] = tested on: Klebsiella pneumoniae; assay: Synergistic antibacterial activity against Klebsiella pneumoniae ATCC BAA-1705 fractional inhibitory concentration index incubated for 24 hrs in presence of vancomycin by checkerboard assay; assay type: functional; in short: as §1
[19] = tested on: Pseudomonas aeruginosa; assay: Synergistic antibacterial activity against Pseudomonas aeruginosa ATCC […] fractional inhibitory concentration index incubated for 24 hrs in presence of daptomycin by checkerboard assay; assay type: functional
[20] = tested on: Klebsiella pneumoniae; assay: Synergistic antibacterial activity against Klebsiella pneumoniae ATCC BAA-1705 fractional inhibitory concentration index incubated for 24 hrs in presence of daptomycin by checkerboard assay; assay type: functional; in short: as §2
[21] = tested on: Escherichia coli; assay: Synergistic antibacterial activity against Escherichia coli ATCC 25922 assessed as fractional inhibitory concentration incubated for 24 hrs in presence of tetracycline by checkerboard assay; assay type: functional; in short: as §2
[22] = tested on: Klebsiella pneumoniae; assay: Synergistic antibacterial activity against Klebsiella pneumoniae ATCC BAA-1705 assessed as fractional inhibitory concentration incubated for 24 hrs in presence of tetracycline by checkerboard assay; assay type: functional; in short: as §2
[23] = tested on: Klebsiella pneumoniae; assay: Synergistic antibacterial activity against Klebsiella pneumoniae ATCC BAA-1705 assessed as fractional inhibitory concentration incubated for 24 hrs in presence of tobramycin by checkerboard assay; assay type: functional; in short: as §2
[24] = tested on: Staphylococcus aureus; assay: Synergistic antibacterial activity against methicillin resistant Staphylococcus aureus ATCC BAA-1556 assessed as fractional inhibitory concentration incubated for 24 hrs in presence of clindamycin by checkerboard assay; assay type: functional; in short: as §1
[25] = tested on: Pseudomonas aeruginosa; assay: Synergistic antibacterial activity against Pseudomonas aeruginosa ATCC […] fractional inhibitory concentration incubated for 24 hrs in presence of kanamycin by checkerboard assay; assay type: functional; in short: as §1
[26] = tested on: Escherichia coli; assay: Synergistic antibacterial activity against Escherichia coli ATCC 25922 fractional inhibitory concentration incubated for 24 hrs in presence of kanamycin by checkerboard assay; assay type: functional; in short: as §2
[27] = tested on: Klebsiella pneumoniae; assay: Synergistic antibacterial activity against Klebsiella pneumoniae ATCC BAA-1705 fractional inhibitory concentration incubated for 24 hrs in presence of kanamycin by checkerboard assay; assay type: functional; in short: as §2
[28] = tested on: Pseudomonas aeruginosa; assay: Synergistic antibacterial activity against Pseudomonas aeruginosa ATCC […] fractional inhibitory concentration incubated for 24 hrs in presence of levofloxacin by checkerboard assay; assay type: functional
[29] = tested on: Escherichia coli; assay: Synergistic antibacterial activity against Escherichia coli ATCC 25922 fractional inhibitory concentration incubated for 24 hrs in presence of levofloxacin by checkerboard assay; assay type: functional; in short: as §2
[30] = tested on: Klebsiella pneumoniae; assay: Synergistic antibacterial activity against Klebsiella pneumoniae ATCC BAA-1705 fractional inhibitory concentration incubated for 24 hrs in presence of levofloxacin by checkerboard assay; assay type: functional; in short: as §2
[31] = tested on: Klebsiella pneumoniae; assay: Synergistic antibacterial activity against Klebsiella pneumoniae ATCC BAA-1705 fractional inhibitory concentration incubated for 24 hrs in presence of polymyxin B by checkerboard assay; assay type: functional; in short: as §2
[32] = tested on: Klebsiella pneumoniae; assay: Synergistic antibacterial activity against Klebsiella pneumoniae ATCC BAA-1705 fractional inhibitory concentration incubated for 24 hrs in presence of metronidazole by checkerboard assay; assay type: functional; in short: as §1
[33] = tested on: Pseudomonas aeruginosa; assay: Synergistic antibacterial activity against Pseudomonas aeruginosa ATCC […] fractional inhibitory concentration incubated for 24 hrs in presence of vancomycin by checkerboard assay; assay type: functional
[34] = tested on: Klebsiella pneumoniae; assay: Synergistic antibacterial activity against Klebsiella pneumoniae ATCC BAA-1705 fractional inhibitory concentration incubated for 24 hrs in presence of vancomycin by checkerboard assay; assay type: functional; in short: as §2

Row | Structure (SMILES) | TI [1] | MIC [2] [mg/L] | MIC [3] [mg/L] | MIC [4] [mg/L] | MIC [5] [mg/L] | MIC [6] [mg/L] | fractional inhibitory concentration index (FICI) [7] | fractional inhibitory concentration index (FICI) [8] | fractional inhibitory concentration index (FICI) [9] | fractional inhibitory concentration index (FICI) [10] | fractional inhibitory concentration index (FICI) [11] | fractional inhibitory concentration index (FICI) [12] | fractional inhibitory concentration index (FICI) [13] | fractional inhibitory concentration index (FICI) [14] | fractional inhibitory concentration index (FICI) [15] | fractional inhibitory concentration index (FICI) [16] | fractional inhibitory concentration index (FICI) [17] | fractional inhibitory concentration index (FICI) [18] | fractional inhibitory concentration index (FICI) [19] | fractional inhibitory concentration index (FICI) [20] | other results
1 | N=C(N)NCCC[C@@H]1NC(=O)[C@H](CCCNC(=N)N)NC(=O)[C@H](CCCNC(=N)N)NC(=O)[C@H](Cc2c[nH]c3ccccc23)NC(=O)[C@H](Cc2c[nH]c3ccccc23)NC(=O)[C@H](Cc2c[nH]c3ccccc23)NC(=O)[C@H](Cc2c[nH]c3ccccc23)NC(=O)[C@H](CCCNC(=N)N)NC(=O)[C@H](CCCNC(=N)N)NC1=O | 85 | 0.125 | 0.0312 | 0.125 | 0.25 | 0.5 | 0.375 | 0.499 | 0.313 | 0.281 | 0.5 | 0.375 | 0.313 | 0.5 | 0.281 | 0.313 | 0.531 | 0.563 | 0.313 | 0.516 | FIC [21]: 0.125; FIC [22]: 0.125; FIC [23]: 0.125; FIC [24]: 0.249; FIC [25]: 0.0313; FIC [26]: 0.25; FIC [27]: 0.125; FIC [28]: 0.125; FIC [29]: 0.125; FIC [30]: 0.125; FIC [31]: 0.125; FIC [32]: 0.0313; FIC [33]: 0.063; FIC [34]: 0.0625
2 | N=C(N)NCCC[C@@H]1NC(=O)[C@H](CCCNC(=N)N)NC(=O)[C@H](CCCNC(=N)N)NC(=O)[C@H](CCCNC(=N)N)NC(=O)[C@H](Cc2c[nH]c3ccccc23)NC(=O)[C@H](Cc2c[nH]c3ccccc23)NC(=O)[C@H](Cc2c[nH]c3ccccc23)NC(=O)[C@H](Cc2c[nH]c3ccccc23)NC(=O)[C@H](CCCNC(=N)N)NC(=O)[C@H](CCCNC(=N)N)NC1=O (cyclo(RRRRRRWWWW)) | 33.1 | 0.0625 | 0.031 | 0.125 | 0.125 | 0.25 | 0.5 | 0.498 | 0.313 | 0.266 | 0.375 | 0.375 | 0.313 | 0.375 | 0.313 | 0.531 | 0.563 | 0.313 | 0.516 | 0.375 | FIC [21]: 0.063; FIC [22]: 0.125; FIC [23]: 0.25; FIC [24]: 0.248; FIC [25]: 0.0156; FIC [26]: 0.125; FIC [27]: 0.25; FIC [28]: 0.125; FIC [29]: 0.125; FIC [30]: 0.125; FIC [31]: 0.031; FIC [32]: 0.063; FIC [33]: 0.0313; FIC [34]: 0.0625
